# Source: ChEMBL document CHEMBL4382192, “Discovery of a potent dual ALK and EGFR T790M inhibitor” (Eur J Med Chem, 2017)
# Columns and labels:
# [1] = target: Phosphatidylinositol 4-phosphate 3-kinase C2 domain-containing subunit beta (Homo sapiens) (UniProt O00750); experiment: Binding affinity to wild-type human partial length PIK3C2B (M1 to L1634 residues) expressed in mammalian expression system assessed as residual binding level at 1 uM by Kinomescan method relative to control
# [2] = target: Fibroblast growth factor receptor 3 (Homo sapiens) (UniProt P22607); experiment: Binding affinity to wild-type human partial length FGFR3 (R442 to S771 residues) expressed in bacterial expression system assessed as residual binding level at 1 uM by Kinomescan method relative to control
# [3] = target: Ribosomal protein S6 kinase alpha-3 (Homo sapiens) (UniProt P51812); experiment: Binding affinity to wild-type human partial length N-terminal RSK2 kinase domain 1 (M1 to D394 residues) expressed in mammalian expression system assessed as residual binding level at 1 uM by Kinomescan method relative to control
# [4] = target: Angiopoietin-1 receptor (Homo sapiens) (UniProt Q02763); experiment: Binding affinity to wild-type human partial length TIE2 (N804 to T1112 residues) expressed in bacterial expression system assessed as residual binding level at 1 uM by Kinomescan method relative to control
# [5] = target: Inhibitor of nuclear factor kappa-B kinase subunit epsilon (Homo sapiens) (UniProt Q14164); experiment: Binding affinity to wild-type human full length IKK-epsilon (M1 to V716 residues) expressed in mammalian expression system assessed as residual binding level at 1 uM by Kinomescan method relative to control
# Outline: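 Single-point kinome-wide KINOMEscan binding panel, test compound at 1 μM, run by the provider's standard protocol.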
# [6] = target: Ribosomal protein S6 kinase beta-1 (Homo sapiens) (UniProt P23443); experiment: Binding affinity to wild-type human partial length S6K1 (M1 to S421 residues) expressed in mammalian expression system assessed as residual binding level at 1 uM by Kinomescan method relative to control
# [7] = target: Tyrosine-protein kinase receptor Tie-1 (Homo sapiens) (UniProt P35590); experiment: Binding affinity to wild-type human partial length TIE1 (T819 to A1138 residues) expressed in bacterial expression system assessed as residual binding level at 1 uM by Kinomescan method relative to control
# [8] = test system: Tyrosine-protein kinase ABL1 (Homo sapiens), P00519 [E255K]; experiment: Binding affinity to human phosphorylated ABL1 E255K mutant (S229 to K512 residues) expressed in mammalian expression system assessed as residual binding level at 1 uM by Kinomescan method relative to control
# Outline: (§1)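 Kinome-wide selectivity panel run by the KINOMEscan method, with the test compound at a single concentration of 1 μM. Wild-type and mutant kinases were profiled in the same screen.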
# [9] = target: Serine/threonine-protein kinase DCLK3 (Homo sapiens) (UniProt Q9C098); experiment: Binding affinity to wild-type human partial length DCAMKL3 (E140 to V628 residues) expressed in bacterial expression system assessed as residual binding level at 1 uM by Kinomescan method relative to control
# [10] = target: Serine/threonine-protein kinase 32A (Homo sapiens) (UniProt Q8WU08); experiment: Binding affinity to wild-type human full length YANK1 (M1 to L396 residues) expressed in mammalian expression system assessed as residual binding level at 1 uM by Kinomescan method relative to control
# [11] = target: Serine/threonine-protein kinase N2 (Homo sapiens) (UniProt Q16513); experiment: Binding affinity to wild-type human partial length PKN2 (E634 to C984 residues) expressed in bacterial expression system assessed as residual binding level at 1 uM by Kinomescan method relative to control
# BaF3 = experiment: Antiproliferative activity against mouse BAF3 cells assessed as reduction in cell viability after 72 hrs by MTS assay; type: cell-based; conditions: BaF3, 72 h
# [12] = target: Serine/threonine-protein kinase PLK2 (Homo sapiens) (UniProt Q9NYY3); experiment: Binding affinity to wild-type human partial length PLK2 (H58 to F354 residues) expressed in mammalian expression system assessed as residual binding level at 1 uM by Kinomescan method relative to control
# [13] = target: Cyclin-dependent kinase 19 (Homo sapiens) (UniProt Q9BWU1); experiment: Binding affinity to wild-type human partial length CDK11 (M1 to N360 residues) expressed in bacterial expression system assessed as residual binding level at 1 uM by Kinomescan method relative to control
# [14] = target: Phosphatidylinositol 4,5-bisphosphate 3-kinase catalytic subunit beta isoform (Homo sapiens) (UniProt P42338); experiment: Binding affinity to wild-type human partial length PIK3CB (P118 to S1070 residues) expressed in mammalian expression system assessed as residual binding level at 1 uM by Kinomescan method relative to control
# [15] = target: MAP kinase-interacting serine/threonine-protein kinase 2 (Homo sapiens) (UniProt Q9HBH9); experiment: Binding affinity to wild-type human partial length MKNK2 (G63 to S388 residues) expressed in mammalian expression system assessed as residual binding level at 1 uM by Kinomescan method relative to control
# [16] = target: Serine/threonine-protein kinase Sgk3 (Homo sapiens) (UniProt Q96BR1); experiment: Binding affinity to wild-type human partial length SGK3 (M119 to L496 residues) expressed in mammalian expression system assessed as residual binding level at 1 uM by Kinomescan method relative to control
# [17] = target: Ribosomal protein S6 kinase alpha-2 (Homo sapiens) (UniProt Q15349); experiment: Binding affinity to wild-type human partial length N-terminal RSK3 kinase domain 1 (M1 to Q385 residues) expressed in bacterial expression system assessed as residual binding level at 1 uM by Kinomescan method relative to control
# [18] = test system: Tyrosine-protein kinase ABL1 (Homo sapiens), P00519 [T315I]; experiment: Binding affinity to human phosphorylated ABL1 T315I mutant (S229 to K512 residues) expressed in mammalian expression system assessed as residual binding level at 1 uM by Kinomescan method relative to control; outline: as §1
# [19] = test system: Epidermal growth factor receptor (Homo sapiens), P00533 [UNDEFINED MUTATION]; experiment: Binding affinity to human partial length EGFR E746-A750del mutant expressed in bacterial expression system assessed as residual binding level at 1 uM by Kinomescan method relative to control; outline: as §1
# [20] = target: Mitogen-activated protein kinase kinase kinase 4 (Homo sapiens) (UniProt Q9Y6R4); experiment: Binding affinity to wild-type human partial length MAP3K4 (G1319 to E1608 residues) expressed in bacterial expression system assessed as residual binding level at 1 uM by Kinomescan method relative to control
# [21] = target: Ankyrin repeat and protein kinase domain-containing protein 1 (Homo sapiens) (UniProt Q8NFD2); experiment: Binding affinity to wild-type human partial length ANKK1 (M1 to A305 residues) expressed in mammalian expression system assessed as residual binding level at 1 uM by Kinomescan method relative to control
# [22] = test system: Phosphatidylinositol 4,5-bisphosphate 3-kinase catalytic subunit alpha isoform (Homo sapiens), P42336 [Q546K]; experiment: Binding affinity to human partial length PIK3CA Q546K mutant (R108 to N1068 residues) expressed in mammalian expression system assessed as residual binding level at 1 uM by Kinomescan method relative to control
# [23] = target: Cyclin-dependent kinase 9 (Homo sapiens) (UniProt P50750); experiment: Binding affinity to wild-type human full length CDK9 (M1 to F372 residues) expressed in bacterial expression system assessed as residual binding level at 1 uM by Kinomescan method relative to control
# Sequence of Cyclin-dependent kinase 9 (Homo sapiens) (P50750 whole entry, the tested form may be a part): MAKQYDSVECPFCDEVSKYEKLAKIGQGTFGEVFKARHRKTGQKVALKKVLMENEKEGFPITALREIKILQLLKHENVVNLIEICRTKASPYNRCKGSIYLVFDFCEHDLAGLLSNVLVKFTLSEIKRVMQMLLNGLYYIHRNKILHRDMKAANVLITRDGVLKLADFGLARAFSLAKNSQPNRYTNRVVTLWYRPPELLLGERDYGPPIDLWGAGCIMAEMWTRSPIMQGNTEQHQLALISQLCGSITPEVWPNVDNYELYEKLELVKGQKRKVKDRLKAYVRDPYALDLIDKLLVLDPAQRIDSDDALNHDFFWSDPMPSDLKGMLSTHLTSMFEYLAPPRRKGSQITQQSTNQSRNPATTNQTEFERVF
# Sequence of Serine/threonine-protein kinase PLK2 (Homo sapiens) (Q9NYY3 whole entry, looked up, the tested form may be a part): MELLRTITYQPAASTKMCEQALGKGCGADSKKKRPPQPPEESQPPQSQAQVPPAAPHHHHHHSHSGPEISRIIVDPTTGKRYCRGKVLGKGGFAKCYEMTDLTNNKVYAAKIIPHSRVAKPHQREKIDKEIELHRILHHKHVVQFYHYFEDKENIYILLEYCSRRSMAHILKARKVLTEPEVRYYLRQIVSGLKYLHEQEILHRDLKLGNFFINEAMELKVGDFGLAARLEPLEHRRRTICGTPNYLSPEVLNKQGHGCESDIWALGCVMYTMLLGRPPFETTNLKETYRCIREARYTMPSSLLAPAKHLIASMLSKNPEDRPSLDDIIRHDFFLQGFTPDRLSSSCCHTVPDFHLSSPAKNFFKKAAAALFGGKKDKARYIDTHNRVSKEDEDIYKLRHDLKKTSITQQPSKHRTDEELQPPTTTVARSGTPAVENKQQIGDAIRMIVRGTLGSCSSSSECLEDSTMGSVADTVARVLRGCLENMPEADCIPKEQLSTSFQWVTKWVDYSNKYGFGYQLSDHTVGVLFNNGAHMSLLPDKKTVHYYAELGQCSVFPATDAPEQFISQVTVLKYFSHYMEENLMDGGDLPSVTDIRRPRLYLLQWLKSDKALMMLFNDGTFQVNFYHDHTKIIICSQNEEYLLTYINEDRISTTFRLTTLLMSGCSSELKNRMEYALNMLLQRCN
# Sequence of Phosphatidylinositol 4-phosphate 3-kinase C2 domain-containing subunit beta (Homo sapiens) (O00750 whole entry, the tested form may be a part): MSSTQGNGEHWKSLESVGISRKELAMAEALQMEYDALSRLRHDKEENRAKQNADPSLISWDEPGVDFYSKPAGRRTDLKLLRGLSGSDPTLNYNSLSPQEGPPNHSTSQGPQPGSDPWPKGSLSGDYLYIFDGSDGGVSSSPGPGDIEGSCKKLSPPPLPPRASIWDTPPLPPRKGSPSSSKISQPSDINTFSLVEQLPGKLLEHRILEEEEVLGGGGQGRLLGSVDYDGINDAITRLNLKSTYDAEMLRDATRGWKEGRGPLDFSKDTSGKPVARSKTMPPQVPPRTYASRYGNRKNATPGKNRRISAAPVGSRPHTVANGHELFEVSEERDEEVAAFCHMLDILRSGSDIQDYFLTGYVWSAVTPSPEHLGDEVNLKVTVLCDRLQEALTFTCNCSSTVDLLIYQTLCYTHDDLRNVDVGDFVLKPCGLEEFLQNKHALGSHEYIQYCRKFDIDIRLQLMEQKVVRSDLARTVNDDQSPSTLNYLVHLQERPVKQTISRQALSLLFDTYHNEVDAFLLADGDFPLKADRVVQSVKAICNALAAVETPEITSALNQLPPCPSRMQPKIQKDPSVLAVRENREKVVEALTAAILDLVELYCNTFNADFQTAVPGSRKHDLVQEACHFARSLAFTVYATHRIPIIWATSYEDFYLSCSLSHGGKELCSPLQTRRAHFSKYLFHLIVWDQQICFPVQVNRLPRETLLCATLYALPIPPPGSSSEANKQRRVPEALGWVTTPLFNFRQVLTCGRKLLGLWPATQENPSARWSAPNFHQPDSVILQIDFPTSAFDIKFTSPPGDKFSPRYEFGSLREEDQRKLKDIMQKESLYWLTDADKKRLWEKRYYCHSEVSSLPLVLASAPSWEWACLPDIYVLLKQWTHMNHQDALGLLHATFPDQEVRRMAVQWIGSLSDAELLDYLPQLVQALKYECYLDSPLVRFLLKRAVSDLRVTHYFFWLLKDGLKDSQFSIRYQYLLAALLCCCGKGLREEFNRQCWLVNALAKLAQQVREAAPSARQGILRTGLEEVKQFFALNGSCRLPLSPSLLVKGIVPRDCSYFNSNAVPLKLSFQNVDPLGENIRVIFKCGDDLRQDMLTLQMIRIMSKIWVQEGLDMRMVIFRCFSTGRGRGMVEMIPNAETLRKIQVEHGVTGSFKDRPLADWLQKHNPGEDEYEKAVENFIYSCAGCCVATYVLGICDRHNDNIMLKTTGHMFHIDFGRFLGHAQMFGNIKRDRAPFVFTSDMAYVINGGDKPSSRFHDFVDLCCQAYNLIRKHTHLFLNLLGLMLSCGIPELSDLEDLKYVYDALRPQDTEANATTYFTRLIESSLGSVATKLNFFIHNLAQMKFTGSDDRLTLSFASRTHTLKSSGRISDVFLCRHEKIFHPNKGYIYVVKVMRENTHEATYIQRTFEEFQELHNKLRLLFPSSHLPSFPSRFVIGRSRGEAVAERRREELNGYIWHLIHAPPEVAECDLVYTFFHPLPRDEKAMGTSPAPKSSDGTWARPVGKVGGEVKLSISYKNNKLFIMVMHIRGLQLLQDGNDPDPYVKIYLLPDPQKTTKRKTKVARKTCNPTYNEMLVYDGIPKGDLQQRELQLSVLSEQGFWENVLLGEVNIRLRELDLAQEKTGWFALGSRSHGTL
# Sequence of Cyclin-dependent kinase 19 (Homo sapiens) (Q9BWU1 whole entry, the tested form may be a part, canonical isoform): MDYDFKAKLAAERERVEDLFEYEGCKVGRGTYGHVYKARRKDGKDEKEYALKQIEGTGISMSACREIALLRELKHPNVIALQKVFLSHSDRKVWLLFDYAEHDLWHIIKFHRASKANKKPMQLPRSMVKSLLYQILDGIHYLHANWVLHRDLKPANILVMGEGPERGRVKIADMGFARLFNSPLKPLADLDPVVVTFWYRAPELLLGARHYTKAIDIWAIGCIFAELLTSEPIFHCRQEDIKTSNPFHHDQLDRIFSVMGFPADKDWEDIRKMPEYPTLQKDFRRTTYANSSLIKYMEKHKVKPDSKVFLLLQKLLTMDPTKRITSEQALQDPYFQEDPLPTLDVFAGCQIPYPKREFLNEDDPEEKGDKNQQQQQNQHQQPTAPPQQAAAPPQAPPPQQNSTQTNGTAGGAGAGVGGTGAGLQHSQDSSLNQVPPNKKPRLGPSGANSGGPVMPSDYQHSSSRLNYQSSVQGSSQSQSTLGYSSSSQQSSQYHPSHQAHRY
# Sequence of Fibroblast growth factor receptor 3 (Homo sapiens) (P22607 23-806 limits assumed): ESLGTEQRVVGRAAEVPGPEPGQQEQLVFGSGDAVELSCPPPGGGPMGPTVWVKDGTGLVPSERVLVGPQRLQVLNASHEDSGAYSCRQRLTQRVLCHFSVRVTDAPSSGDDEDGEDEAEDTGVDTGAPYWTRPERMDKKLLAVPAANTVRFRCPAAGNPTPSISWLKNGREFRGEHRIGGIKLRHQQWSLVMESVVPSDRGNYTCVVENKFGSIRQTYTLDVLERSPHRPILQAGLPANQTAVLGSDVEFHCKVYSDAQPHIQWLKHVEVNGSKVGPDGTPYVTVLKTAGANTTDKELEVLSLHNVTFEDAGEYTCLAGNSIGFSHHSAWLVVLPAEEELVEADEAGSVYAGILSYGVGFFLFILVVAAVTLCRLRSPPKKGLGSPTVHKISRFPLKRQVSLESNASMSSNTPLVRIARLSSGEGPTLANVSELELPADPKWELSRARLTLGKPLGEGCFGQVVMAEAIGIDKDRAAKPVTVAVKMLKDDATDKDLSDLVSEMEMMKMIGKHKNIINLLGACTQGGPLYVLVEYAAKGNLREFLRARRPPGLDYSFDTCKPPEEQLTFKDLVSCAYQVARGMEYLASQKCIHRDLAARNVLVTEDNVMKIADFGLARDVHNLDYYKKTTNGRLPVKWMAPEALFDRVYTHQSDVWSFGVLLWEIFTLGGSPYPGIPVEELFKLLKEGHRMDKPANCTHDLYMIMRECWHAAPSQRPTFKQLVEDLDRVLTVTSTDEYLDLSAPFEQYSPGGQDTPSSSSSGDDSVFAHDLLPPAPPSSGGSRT
# Sequence of Angiopoietin-1 receptor (Homo sapiens) (Q02763 whole entry, the tested form may be a part): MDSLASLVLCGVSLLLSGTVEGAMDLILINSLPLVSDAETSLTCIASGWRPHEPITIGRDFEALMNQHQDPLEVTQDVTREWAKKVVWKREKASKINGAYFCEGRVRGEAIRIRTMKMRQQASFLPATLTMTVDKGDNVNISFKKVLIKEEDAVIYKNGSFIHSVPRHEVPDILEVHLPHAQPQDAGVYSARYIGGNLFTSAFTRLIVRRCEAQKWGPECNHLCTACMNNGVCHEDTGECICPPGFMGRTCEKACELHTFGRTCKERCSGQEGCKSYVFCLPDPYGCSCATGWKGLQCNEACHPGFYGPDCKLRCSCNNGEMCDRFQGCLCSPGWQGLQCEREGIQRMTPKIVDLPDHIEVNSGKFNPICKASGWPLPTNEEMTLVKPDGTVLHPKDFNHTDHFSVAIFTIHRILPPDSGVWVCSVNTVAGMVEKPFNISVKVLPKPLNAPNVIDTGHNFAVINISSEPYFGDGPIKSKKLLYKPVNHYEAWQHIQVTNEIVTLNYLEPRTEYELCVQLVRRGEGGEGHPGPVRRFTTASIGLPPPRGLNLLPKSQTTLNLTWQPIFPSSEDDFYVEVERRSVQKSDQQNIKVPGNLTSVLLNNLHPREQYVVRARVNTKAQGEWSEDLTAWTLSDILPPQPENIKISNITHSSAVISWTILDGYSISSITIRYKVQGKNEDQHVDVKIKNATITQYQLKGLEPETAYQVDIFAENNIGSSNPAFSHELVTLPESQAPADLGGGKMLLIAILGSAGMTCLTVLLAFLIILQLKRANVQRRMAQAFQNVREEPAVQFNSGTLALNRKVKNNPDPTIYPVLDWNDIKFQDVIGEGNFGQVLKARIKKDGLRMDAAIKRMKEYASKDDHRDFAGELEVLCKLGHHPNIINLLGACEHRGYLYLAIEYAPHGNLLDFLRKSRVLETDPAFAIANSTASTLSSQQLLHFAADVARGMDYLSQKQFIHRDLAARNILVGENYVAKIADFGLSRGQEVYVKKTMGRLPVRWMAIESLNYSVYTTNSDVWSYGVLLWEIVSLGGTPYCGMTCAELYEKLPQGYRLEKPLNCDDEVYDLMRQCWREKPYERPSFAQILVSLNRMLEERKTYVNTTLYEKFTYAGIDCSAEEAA
smiles,measurement,setting,value
C=CC(=O)Nc1cc(Nc2ncc(Cl)c(Nc3ccccc3S(=O)(=O)C(C)C)n2)c(OC)cc1N(C)CCN(C)C,Activity,[1],69%
same,Activity,[2],19%
same,Activity,[3],1.7%
same,Activity,[4],20%
same,Activity,[5],21%
same,Activity,[6],94%
same,Activity,[7],8.8%
same,Activity,[8],12%
same,Activity,[9],30%
same,Activity,[10],2.3%
same,Activity,[11],70%
same,EC50,BaF3,> 5 µM
same,Activity,[12],87%
same,Activity,[13],86%
same,Activity,[14],100%
same,Activity,[15],26%
same,Activity,[16],53%
same,Activity,[17],5.6%
same,Activity,[18],0.35%
same,Activity,[19],12%
same,Activity,[20],67%
same,Activity,[21],39%
same,Activity,[22],83%
same,Activity,[23],80%
